According to ChEMBL document CHEMBL5058577, “EUbOPEN Chemogenomics Library 2 (Multiplex)” (2022):

Test system: Fibroblast
Assay: Multiplex assay against human fibroblast
Assay type: toxicity, cell-based
Method in brief: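 Cells were classed with CellPathfinder machine-learning gating, first as Hoechst high-intensity objects or normal cells, then (normal cells) as healthy, pyknosed or fragmented nuclei, and finally (pyknosed cells) as mitotic or apoptotic. Staining of live cells at seeding used Hoechst33342, BioTracker Green Microtubule Cytoskeleton Dye, MitoTracker Red and Annexin V Alexa Fluor 680, with imaging on a CQ1 microscope at 37°C and 5% CO2 after compound addition. Tubulin, mitochondrial-mass and membrane-permeability phenotypes are per cents of healthy-nucleus cells.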

[1] = 12 h, 1 µM, compound concentration 1 uM, replicate 1
[2] = 12 h, 1 µM, compound concentration 1 uM, replicate 2
[3] = 12 h, 10 µM, compound concentration 10 uM, replicate 1
[4] = 12 h, 10 µM, compound concentration 10 uM, replicate 2
[5] = 24 h, 1 µM, compound concentration 1 uM, replicate 1
[6] = 24 h, 1 µM, compound concentration 1 uM, replicate 2
[7] = 24 h, 10 µM, compound concentration 10 uM, replicate 1
[8] = 24 h, 10 µM, compound concentration 10 uM, replicate 2
[9] = 48 h, 1 µM, compound concentration 1 uM, replicate 1
[10] = 48 h, 1 µM, compound concentration 1 uM, replicate 2
[11] = 48 h, 10 µM, compound concentration 10 uM, replicate 1
[12] = 48 h, 10 µM, compound concentration 10 uM, replicate 2

CCCOc1ccc2[nH]cc(C3=CCNCC3)c2n1.Cl
Population Apoptotic (%) [1]: 42%
Population Fragmented Nuclei (%) [1]: 13%
Population Healthy Nuclei (%) [1]: 71%
Population Hoechst High Intensity Objects (%) [1]: 2%
Population Membrane Permeable-Phenotype (%) [1]: 0%
Population Mitochondria Different-Phenotype (%) [1]: 6%
Population Mitotic Cells (%) [1]: 57%
Population Normal (%) [1]: 97%
Population Pyknosed Nuclei (%) [1]: 15%
Population Tubulin-Different-Phenotype (%) [1]: 27%
Total Cell Count [1]: 143
Population Apoptotic (%) [2]: 48%
Population Fragmented Nuclei (%) [2]: 25%
Population Healthy Nuclei (%) [2]: 52%
Population Hoechst High Intensity Objects (%) [2]: 0%
Population Membrane Permeable-Phenotype (%) [2]: 8%
Population Mitochondria Different-Phenotype (%) [2]: 2%
Population Mitotic Cells (%) [2]: 51%
Population Normal (%) [2]: 99%
Population Pyknosed Nuclei (%) [2]: 21%
Population Tubulin-Different-Phenotype (%) [2]: 47%
Total Cell Count [2]: 137
Population Apoptotic (%) [3]: 70%
Population Fragmented Nuclei (%) [3]: 16%
Population Healthy Nuclei (%) [3]: 70%
Population Hoechst High Intensity Objects (%) [3]: 4%
Population Membrane Permeable-Phenotype (%) [3]: 0%
Population Mitochondria Different-Phenotype (%) [3]: 12%
Population Mitotic Cells (%) [3]: 29%
Population Normal (%) [3]: 95%
Population Pyknosed Nuclei (%) [3]: 13%
Population Tubulin-Different-Phenotype (%) [3]: 41%
Total Cell Count [3]: 133
Population Apoptotic (%) [4]: 40%
Population Fragmented Nuclei (%) [4]: 31%
Population Healthy Nuclei (%) [4]: 48%
Population Hoechst High Intensity Objects (%) [4]: 2%
Population Membrane Permeable-Phenotype (%) [4]: 1%
Population Mitochondria Different-Phenotype (%) [4]: 10%
Population Mitotic Cells (%) [4]: 60%
Population Normal (%) [4]: 97%
Population Pyknosed Nuclei (%) [4]: 20%
Population Tubulin-Different-Phenotype (%) [4]: 59%
Total Cell Count [4]: 125
Population Apoptotic (%) [5]: 57%
Population Fragmented Nuclei (%) [5]: 14%
Population Healthy Nuclei (%) [5]: 76%
Population Hoechst High Intensity Objects (%) [5]: 2%
Population Membrane Permeable-Phenotype (%) [5]: 0%
Population Mitochondria Different-Phenotype (%) [5]: 6%
Population Mitotic Cells (%) [5]: 42%
Population Normal (%) [5]: 97%
Population Pyknosed Nuclei (%) [5]: 9%
Population Tubulin-Different-Phenotype (%) [5]: 20%
Total Cell Count [5]: 155
Population Apoptotic (%) [6]: 38%
Population Fragmented Nuclei (%) [6]: 28%
Population Healthy Nuclei (%) [6]: 52%
Population Hoechst High Intensity Objects (%) [6]: 0%
Population Membrane Permeable-Phenotype (%) [6]: 5%
Population Mitochondria Different-Phenotype (%) [6]: 5%
Population Mitotic Cells (%) [6]: 61%
Population Normal (%) [6]: 100%
Population Pyknosed Nuclei (%) [6]: 18%
Population Tubulin-Different-Phenotype (%) [6]: 40%
Total Cell Count [6]: 140
Population Apoptotic (%) [7]: 61%
Population Fragmented Nuclei (%) [7]: 23%
Population Healthy Nuclei (%) [7]: 64%
Population Hoechst High Intensity Objects (%) [7]: 1%
Population Membrane Permeable-Phenotype (%) [7]: 0%
Population Mitochondria Different-Phenotype (%) [7]: 12%
Population Mitotic Cells (%) [7]: 38%
Population Normal (%) [7]: 98%
Population Pyknosed Nuclei (%) [7]: 11%
Population Tubulin-Different-Phenotype (%) [7]: 36%
Total Cell Count [7]: 159
Population Apoptotic (%) [8]: 50%
Population Fragmented Nuclei (%) [8]: 20%
Population Healthy Nuclei (%) [8]: 68%
Population Hoechst High Intensity Objects (%) [8]: 2%
Population Membrane Permeable-Phenotype (%) [8]: 4%
Population Mitochondria Different-Phenotype (%) [8]: 8%
Population Mitotic Cells (%) [8]: 50%
Population Normal (%) [8]: 97%
Population Tubulin-Different-Phenotype (%) [8]: 61%
Total Cell Count [8]: 107
Population Apoptotic (%) [9]: 69%
Population Fragmented Nuclei (%) [9]: 17%
Population Healthy Nuclei (%) [9]: 74%
Population Hoechst High Intensity Objects (%) [9]: 2%
Population Membrane Permeable-Phenotype (%) [9]: 0%
Population Mitochondria Different-Phenotype (%) [9]: 5%
Population Mitotic Cells (%) [9]: 30%
Population Normal (%) [9]: 97%
Population Pyknosed Nuclei (%) [9]: 8%
Population Tubulin-Different-Phenotype (%) [9]: 23%
Total Cell Count [9]: 162
Population Apoptotic (%) [10]: 64%
Population Fragmented Nuclei (%) [10]: 36%
Population Healthy Nuclei (%) [10]: 53%
Population Hoechst High Intensity Objects (%) [10]: 4%
Population Membrane Permeable-Phenotype (%) [10]: 5%
Population Mitochondria Different-Phenotype (%) [10]: 2%
Population Mitotic Cells (%) [10]: 35%
Population Normal (%) [10]: 95%
Population Pyknosed Nuclei (%) [10]: 9%
Population Tubulin-Different-Phenotype (%) [10]: 40%
Total Cell Count [10]: 147
Population Apoptotic (%) [11]: 73%
Population Fragmented Nuclei (%) [11]: 21%
Population Healthy Nuclei (%) [11]: 65%
Population Hoechst High Intensity Objects (%) [11]: 2%
Population Membrane Permeable-Phenotype (%) [11]: 0%
Population Mitochondria Different-Phenotype (%) [11]: 9%
Population Mitotic Cells (%) [11]: 26%
Population Normal (%) [11]: 97%
Population Pyknosed Nuclei (%) [11]: 13%
Population Tubulin-Different-Phenotype (%) [11]: 45%
Total Cell Count [11]: 150
Population Apoptotic (%) [12]: 60%
Population Fragmented Nuclei (%) [12]: 32%
Population Healthy Nuclei (%) [12]: 62%
Population Hoechst High Intensity Objects (%) [12]: 5%
Population Membrane Permeable-Phenotype (%) [12]: 4%
Population Mitochondria Different-Phenotype (%) [12]: 13%
Population Mitotic Cells (%) [12]: 40%
Population Normal (%) [12]: 94%
Population Pyknosed Nuclei (%) [12]: 4%
Population Tubulin-Different-Phenotype (%) [12]: 44%
Total Cell Count [12]: 116
